PubChem BioAssay
Active and inactive are the calls of the source.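 Rule for the calls, unless noted: active = visually confirmed hit in the image check and inhibition above 20%; inconclusive = visually confirmed hit but inhibition not above 20%; inactive = no visual hit in the image check.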

Key:
[1] = inhibitors of TNFa-induced NFkB p65 translocation, primary screen, imaging, HUVEC, MLSMR starter and 10KST1 sets (AID 438;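 active = inhibition above 20% together with a positive visual image hit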;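 note: compound added about 3h40 before a 20 min TNFalpha stimulation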;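 for inhibition: signal is the nuclear over cytoplasmic p65 intensity ratio per well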); conditions: HUVEC TNFa-induced p65 nuclear translocation; cell count: measured here: nuclei count (cytotoxicity indicator), at 2.08 µM; inhibition: at 2 µM, stronger effect = higher value, 0% TNFa-plus-vehicle, 100% no-TNFa wells
[2] = endothelial E-selectin expression blockers – imaging, HUVEC, immunofluorescence, MLSMR starter and 10KST1 sets, primary screen (AID 487); conditions: HUVEC TNFalpha-induced E-selectin immunofluorescence imaging, at 2 µM; inhibition: stronger effect = higher value; nuclei count: measured here: cell number, toxicity;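 for inhibition: signal is fraction of cell area covered by stained E-selectin grains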;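 for nuclei count: 100% = median nuclei count of all wells on the same plate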
[3] = Primary imaging screen for DUSP6 inhibitors that restore phospho-Erk in transfected HeLa cells, chemical complementation (AID 609;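 active = compounds giving at least 50% inhibition in the cell-based MKP-3 phosphatase rescue imaging test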;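 for inhibition: phospho-Erk level distribution per well compared with pooled transfected vehicle control wells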); conditions: HeLa MKP-3 transfected, phospho-Erk imaging KS statistic, at 10 µM, cells stimulated with TPA for 15 min
[4] = biological target: Dual specificity protein phosphatase 6 (Homo sapiens) (UniProt Q16828); assay: as above; conditions: HeLa MKP-3 transfected, phospho-Erk imaging KS statistic; at 10 µM; stronger effect = higher value; cells stimulated with TPA for 15 min
[5] = biological target: Voltage-gated potassium channel subunit beta-2 (Rattus norvegicus) (UniProt P62483); assay: inhibitors of rat Kvbeta2 reductase activity – biochemical, NADPH fluorescence, primary screen (AID 622;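 active = fluorescence slope higher than the sample average by over 3 SD, cut at about -0.22 in these data, passing the limit was not always enough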;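 note: slope of raw intensity against log time taken from 70 to 1610 s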); conditions: recombinant KvBeta, 4-cyanobenzaldehyde reduction, at 10 µM, stronger effect = higher value
[6] = biological target: Voltage-gated potassium channel subunit beta-2 (Rattus norvegicus) (UniProt P62483); assay: enhancers of rat Kvbeta2 NADPH turnover – biochemical, NADPH fluorescence, primary screen (AID 623;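 active = NADPH fluorescence slope more negative than the mean of all samples by about 3 SD, 99.7% confidence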;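 note: fluorescence intensity change per second fitted from 20 to 320 s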); conditions: Recombinant KvBeta, NADPH fluorescence decrease slope, 10 min; at 10 µM; stronger effect = lower value
[7] = biological target: Muscarinic acetylcholine receptor M4 (Homo sapiens) (UniProt P08173); assay: M4-linked GIRK flux change, two-sided – cell-based, HEK293 M4/GIRK, thallium flux, BTC-AM, M4 allosteric agonist project, primary screen (AID 625;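 active = fluorescence slope after compound addition differing from the mean of all tested samples at 99.7% confidence, mostly higher but some lower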;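 note: thallium influx through GIRK channels coupled to M4 in HEK293 cells with BTC-AM dye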); conditions: at 10 µM, actives lie on both sides
Outline: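 Material: HEK293 cells with M4 receptor and GIRK channels; Times: cells overnight at 37 °C, BTC-AM loading 1 h, reads 2 min total; Technique: kinetic BTC-AM fluorescence sampled at 1 Hz, 10 s pre-addition baseline; Read-out basis: slope over 15–24 s of trace normalized to starting intensity; Controls: carbachol positive, DMSO negative.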

[8] = inhibitors of larval lipid processing in zebrafish, primary screen, whole organism, PED6 fluorescence, gall bladder and intestine (AID 686;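 active = a full or partial loss of lipid-probe fluorescence in the fish gall bladder, intestine or both, judged by eye; inactive = no fluorescence loss, or compound toxic to the fish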;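 note: larvae 5 to 7 days old with five fish per well; signal comes from phospholipase A2 cleavage of quenched PED6 carried via bile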); conditions: Zebrafish larvae PED6 lipid processing, fluorescence scoring; screened at 20 µM (by protocol)
Outline: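 Incubation: overnight exposure of larvae to compound plus PED6 / Test system: live zebrafish larvae aged 5-7 days, whole organism / Amount: 5 larvae per well / Read-out basis: visual per-well fluorescence inhibition score / Signal: visual fluorescence microscopy scoring of gall bladder, gut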

[9] = loss of swimming-algae plug formation – whole organism, Chlamydomonas reinhardtii, WT vs cilia-less mutant, absorbance, 96-well, primary screen (AID 463189;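 active = inhibition at or above 50% relative to wild type and mutant plate controls; inactive = inhibition below 50%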;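 note: 0% = wild type cc124 cells in DMSO and 100% = ciliumless bld1 mutant cells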); conditions: Chlamydomonas reinhardtii gravitaxis, OD600 absorbance, 2 days; at 10 µM; stronger effect = higher value
[10] = measured here: cell density z-score
[11] = measured here: nuclear c-Myc green intensity z-score
[12] = measured here: nuclear pErk red intensity z-score, stronger effect = higher value

Chain of Muscarinic acetylcholine receptor M4 (Homo sapiens) (P08173 whole entry, looked up): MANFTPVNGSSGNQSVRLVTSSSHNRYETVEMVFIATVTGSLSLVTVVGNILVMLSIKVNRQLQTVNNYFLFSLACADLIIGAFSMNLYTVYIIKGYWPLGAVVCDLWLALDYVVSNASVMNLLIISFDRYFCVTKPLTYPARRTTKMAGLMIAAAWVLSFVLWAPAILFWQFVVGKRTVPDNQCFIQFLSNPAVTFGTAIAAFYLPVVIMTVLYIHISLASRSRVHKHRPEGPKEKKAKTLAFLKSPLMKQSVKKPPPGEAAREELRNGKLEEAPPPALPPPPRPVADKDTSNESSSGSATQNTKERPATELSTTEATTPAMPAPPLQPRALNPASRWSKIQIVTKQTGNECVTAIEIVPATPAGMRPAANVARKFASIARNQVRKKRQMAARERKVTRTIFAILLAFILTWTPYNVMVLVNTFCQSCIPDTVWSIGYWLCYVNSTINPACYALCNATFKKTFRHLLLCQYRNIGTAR
Chain of Dual specificity protein phosphatase 6 (Homo sapiens) (Q16828 whole entry, looked up): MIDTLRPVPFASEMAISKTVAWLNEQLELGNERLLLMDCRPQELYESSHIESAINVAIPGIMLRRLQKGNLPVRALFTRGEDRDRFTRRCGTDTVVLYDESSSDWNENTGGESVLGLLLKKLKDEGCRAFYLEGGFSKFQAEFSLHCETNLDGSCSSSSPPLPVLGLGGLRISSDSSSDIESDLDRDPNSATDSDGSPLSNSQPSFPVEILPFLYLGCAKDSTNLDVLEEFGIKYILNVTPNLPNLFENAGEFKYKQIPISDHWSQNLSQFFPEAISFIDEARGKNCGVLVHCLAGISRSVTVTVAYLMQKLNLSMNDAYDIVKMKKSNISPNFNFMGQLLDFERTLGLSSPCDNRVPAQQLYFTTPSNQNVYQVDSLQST
Chain of Voltage-gated potassium channel subunit beta-2 (Rattus norvegicus) (P62483 whole entry, looked up): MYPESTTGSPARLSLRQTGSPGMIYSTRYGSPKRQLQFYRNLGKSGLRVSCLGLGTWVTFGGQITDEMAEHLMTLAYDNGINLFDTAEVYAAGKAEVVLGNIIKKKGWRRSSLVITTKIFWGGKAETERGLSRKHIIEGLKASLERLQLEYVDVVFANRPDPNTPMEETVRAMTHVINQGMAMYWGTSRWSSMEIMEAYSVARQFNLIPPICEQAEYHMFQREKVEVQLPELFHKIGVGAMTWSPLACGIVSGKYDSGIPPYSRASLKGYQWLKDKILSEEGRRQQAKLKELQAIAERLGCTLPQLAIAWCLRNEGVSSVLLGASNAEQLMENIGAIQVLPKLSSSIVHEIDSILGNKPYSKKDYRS

Row | SMILES | cell count [1] | inhibition [1] | inhibition [2] | nuclei count [2] [%] | z-score [3, 10] | z-score [3, 11] | z-score [3, 12] | inhibition [4] | fluorescence slope [5] | NADPH fluorescence slope [6] | fluorescence slope [7] | outcome [8] | inhibition [9]
1 | NC(=O)C(c1ccccc1)C1CCCC1 (stereo not given) | 603 | -8.2% (inactive) | -33.8% (inactive) | 113 | 1.58 | -0.32 | -0.629 | -3.95% (inactive) | -0.409 (inactive) | -4.8e-05 (inactive) | 0.00443 (inactive) | inactive | -3.81% (inactive)
2 | CC(O)CNc1nc2c(c(=O)n(C)c(=O)n2C)n1CCc1ccccc1 (stereo not given) | 710 | -2.3% (inactive) | -92.1% (inactive) | 180 | 0.422 | -1.99 | 1.04 | 5.95% (inactive) | -0.464 (inactive) | -0.000209 (active) | 0.00739 (inactive) | inactive | 23% (inactive)
3 | CCN(CC)c1nc(-c2cccc(OC)c2O)nc2ccccc12 | 624 | -3.5% (inactive) | -45.9% (inactive) | 171 | -1.06 | -1.37 | 0.629 | 4.37% (inactive) | -0.5 (inactive) | -9.9e-05 (inactive) | 0.005 (inactive) | inactive | 15.7% (inactive)
4 | O=C1CC(c2ccccc2)n2nc(N3C(=O)c4ccccc4C3=O)nc2N1 (stereo not given) | 397 | 3% (inactive) | -72.9% (inactive) | 114 | 0.561 | 0.157 | -0.686 | 2.71% (inactive) | -0.441 (inactive) | -1.7e-05 (inactive) | 0.00457 (inactive) | inactive | 21.6% (inactive)
5 | C=CCOc1nc2c(c(=O)n(Cc3ccc(Cl)cc3)c(=O)n2C)n1C | 534 | -5.1% (inactive) | 22.1% (inactive) | 170 | -0.487 | 1.21 | 0.796 | -9.91% (inactive) | -0.414 (inactive) | -5.4e-05 (inactive) | 0.00453 (inactive) | inactive | -3.62% (inactive)
6 | COc1ccccc1C1/C(=C(\O)c2ccc3c(c2)OCCO3)C(=O)C(=O)N1CCCN(C)C (stereo not given) | 402 | 2.9% (inactive) | -18% (inactive) | 134 | 1.75 | -0.784 | 1.05 | -4.78% (inactive) | -0.456 (inactive) | -7.9e-05 (inactive) | 0.00501 (inactive) | inactive | 12.8% (inactive)
7 | COc1cccc(NC(=O)c2cc(C(=O)Nc3cccc(OC)c3)n(C)n2)c1 | 589 | 5.1% (inactive) | -73.5% (inactive) | 108 | -0.897 | 0.197 | 0.57 | 1.12% (inactive) | -0.504 (inactive) | -3.5e-05 (inactive) | 0.00667 (inactive) | inactive | -5.34% (inactive)
8 | CCC(=O)Nc1cccc(-c2nnc(SCC(=O)NCc3ccco3)n2C)c1 | 615 | -0.2% (inactive) | 47.2% (inactive) | 92.3 | 1.47 | -0.507 | -1.13 | 18.4% (inactive) | -0.51 (inactive) | -4e-05 (inactive) | 0.00589 (inactive) | inactive | -16.4% (inactive)
9 | CCC(=O)Nc1ccc(-c2nnc(SCC(=O)NCC3CCCO3)n2C)cc1 (stereo not given) | 656 | -4.5% (inactive) | 10.4% (inactive) | 160 | -0.113 | 1.6 | 0.412 | -2.09% (inactive) | -0.5 (inactive) | -5.7e-05 (inactive) | 0.0052 (inactive) | inactive | -4.35% (inactive)
10 | CC1(C)Cc2c(C#N)c(N3CCOCC3)nc(Cc3ccccc3)c2CO1 | 582 | -0.5% (inactive) | -122% (inactive) | 132 | -0.332 | -0.948 | -0.693 | -3.95% (inactive) | -0.445 (inactive) | -5.6e-05 (inactive) | 0.00448 (inactive) | inactive | 17.6% (inactive)
